Our source for the IC50 and Ratio IC50 values is ChEMBL document CHEMBL1146308 (Bioorg Med Chem, 2007).

By pIC50 is commonly meant the IC50 on a negative log10 scale, so that one unit is a factor of ten. Read a low pIC50 as a large IC50.

For one assay, the target named is T1, Acetylcholinesterase (Rattus norvegicus, UniProt P37136).
T1 sequence (P37136 whole entry): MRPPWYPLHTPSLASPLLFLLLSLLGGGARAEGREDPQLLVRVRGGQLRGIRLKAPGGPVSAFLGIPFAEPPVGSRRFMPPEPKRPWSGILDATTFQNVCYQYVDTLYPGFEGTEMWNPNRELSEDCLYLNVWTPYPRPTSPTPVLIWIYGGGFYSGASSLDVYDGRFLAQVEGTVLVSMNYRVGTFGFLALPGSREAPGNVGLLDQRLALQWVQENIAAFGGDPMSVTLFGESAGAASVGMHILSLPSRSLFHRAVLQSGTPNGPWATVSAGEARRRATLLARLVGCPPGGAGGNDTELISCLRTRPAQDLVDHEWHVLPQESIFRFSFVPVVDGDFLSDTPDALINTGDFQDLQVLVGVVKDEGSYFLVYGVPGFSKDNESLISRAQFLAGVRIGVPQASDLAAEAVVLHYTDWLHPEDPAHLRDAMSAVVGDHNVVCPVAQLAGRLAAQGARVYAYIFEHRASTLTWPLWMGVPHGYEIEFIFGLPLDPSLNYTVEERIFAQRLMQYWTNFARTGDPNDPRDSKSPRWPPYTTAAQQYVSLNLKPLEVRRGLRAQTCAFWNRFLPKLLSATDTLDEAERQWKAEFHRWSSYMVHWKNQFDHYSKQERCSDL
Briefly: Inhibition of AChE in rat cortex […].

The species named for the next assay is Rattus norvegicus. The assay can be described thus: Selectivity ratio of IC50 for rat BuChE to rat IC50 for AchE. A digest of the protocol:
(§1)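 Modified Ellman colorimetric cholinesterase assay. The AChE source was rat cortex homogenate and the BuChE source was rat serum. Inhibition was measured against each enzyme, and selectivity was taken as the BuChE IC50 over the AChE IC50.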

In another assay the target is Butyrylcholinesterase (Rattus norvegicus, UniProt Q9JKC1). The assay can be described thus: Inhibition of BuChE in rat serum. In kind it is cell-free. A digest of the protocol:
as §1

pIC50: −log10 of the molar value.

Sequence of Butyrylcholinesterase (Q9JKC1 whole entry): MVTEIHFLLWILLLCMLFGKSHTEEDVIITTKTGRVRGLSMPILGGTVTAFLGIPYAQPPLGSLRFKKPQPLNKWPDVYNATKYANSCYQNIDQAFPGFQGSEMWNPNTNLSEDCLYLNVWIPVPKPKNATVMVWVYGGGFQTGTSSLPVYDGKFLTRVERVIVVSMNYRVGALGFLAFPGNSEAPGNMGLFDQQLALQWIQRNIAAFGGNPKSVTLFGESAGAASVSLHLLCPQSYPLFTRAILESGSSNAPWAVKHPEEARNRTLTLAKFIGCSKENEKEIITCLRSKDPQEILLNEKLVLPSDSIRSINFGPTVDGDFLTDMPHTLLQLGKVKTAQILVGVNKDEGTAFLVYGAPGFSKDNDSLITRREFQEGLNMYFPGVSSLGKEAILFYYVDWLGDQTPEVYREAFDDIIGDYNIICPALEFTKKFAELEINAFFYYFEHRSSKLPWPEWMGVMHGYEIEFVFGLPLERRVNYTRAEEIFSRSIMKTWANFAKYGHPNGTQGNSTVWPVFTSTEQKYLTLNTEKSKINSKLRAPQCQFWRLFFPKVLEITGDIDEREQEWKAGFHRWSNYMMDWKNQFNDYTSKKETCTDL

For the compound `CC1=C[C@H]2Cc3[nH]c(=O)ccc3[C@@]3(C1)[C@@H]2CCCN3C(=O)CN(C)CCCCCCCCN(C)Cc1ccccn1`, the pIC50 against Acetylcholinesterase was 7.39. `CC1=C[C@H]2Cc3[nH]c(=O)ccc3[C@@]3(C1)[C@@H]2CCCN3CCN1CCCN(CCN2CCC[C@@H]3[C@H]4C=C(C)C[C@]32c2ccc(=O)[nH]c2C4)CC1`: in the assay filed under Rattus norvegicus, the Ratio IC50 came out at 573. For `CC1=C[C@H]2Cc3[nH]c(=O)ccc3[C@@]3(C1)[C@@H]2CCCN3C(=O)CCN(C)CCCCCCN(C)CCC(=O)N1CCC[C@@H]2[C@H]3C=C(C)C[C@]21c1ccc(=O)[nH]c1C3`, the pIC50 against Acetylcholinesterase was 7.44; on Butyrylcholinesterase, 4.17. In addition, the Ratio IC50 in the assay filed under Rattus norvegicus was found to be 1890. For `CC1=C[C@H]2Cc3[nH]c(=O)ccc3[C@@]3(C1)[C@@H]2CCCN3C(=O)CN(C)CCCCCCCCCCN(C)Cc1cccnc1`, at Butyrylcholinesterase, the pIC50 was 4.89. For `CC1=C[C@H]2Cc3[nH]c(=O)ccc3[C@@]3(C1)[C@@H]2CCCN3CCCN1CCCN(CCCN2CCC[C@@H]3[C@H]4C=C(C)C[C@]32c2ccc(=O)[nH]c2C4)CC1`, the pIC50 against Acetylcholinesterase was 6.48. For the compound `CC1=C[C@H]2Cc3[nH]c(=O)ccc3[C@@]3(C1)[C@@H]2CCCN3C(=O)CN(C)CCCCCCCCN(C)CC(=O)N1CCC[C@@H]2[C@H]3C=C(C)C[C@]21c1ccc(=O)[nH]c1C3`, the pIC50 was 7.29 against Acetylcholinesterase and 4.18 at Butyrylcholinesterase. Besides, the Ratio IC50 in the assay listed under Rattus norvegicus amounted to 1290.

`CC1=C[C@H]2Cc3[nH]c(=O)ccc3[C@@]3(C1)[C@@H]2CCCN3C(=O)CN(C)CCCCCCCCCCCCN(C)Cc1ccccn1`: the negative logarithm of the IC50 (pIC50) against Acetylcholinesterase was 7.18. Take `CC1=C[C@H]2Cc3[nH]c(=O)ccc3[C@@]3(C1)[C@@H]2CCCN3C(=O)CN(C)CCCCCCCCCCCCN(C)CC(=O)N1CCC[C@@H]2[C@H]3C=C(C)C[C@]21c1ccc(=O)[nH]c1C3`: the negative-log IC50 (pIC50) at Acetylcholinesterase is 7.27.

For the compound `CC1=C[C@H]2Cc3[nH]c(=O)ccc3[C@@]3(C1)[C@@H]2CCCN3CCN(C)CCCCCCCCN(C)CCN1CCC[C@@H]2[C@H]3C=C(C)C[C@]21c1ccc(=O)[nH]c1C3`, the pIC50 against Acetylcholinesterase was 7.70. On the same count and under the same terms, in the case of `CC1=C[C@H]2Cc3[nH]c(=O)ccc3[C@@]3(C1)[C@@H]2CCCN3C(=O)CN(C)CCCCCCN(C)Cc1cccc2ccccc12` it was 6.91; in that of `CC1=C[C@H]2Cc3[nH]c(=O)ccc3[C@@]3(C1)[C@@H]2CCCN3C(=O)CN(C)CCCCCCCCCCCCN(C)Cc1ccc(F)cc1`, 6.51. On the same count and under the same terms, the result for `CC1=C[C@H]2Cc3[nH]c(=O)ccc3[C@@]3(C1)[C@@H]2CCCN3CCN(CCN1CCC[C@@H]2[C@H]3C=C(C)C[C@]21c1ccc(=O)[nH]c1C3)C1CC1` reads 6.16; that for `CC1=C[C@H]2Cc3[nH]c(=O)ccc3[C@@]3(C1)[C@@H]2CCCN3C(=O)CN(C)CCCCCCCCCCN(C)Cc1cccc2ccccc12`, 6.92. On to `CC1=C[C@H]2Cc3[nH]c(=O)ccc3[C@@]3(C1)[C@@H]2CCCN3C(=O)CN(C)CCCCCCCCCCN(C)Cc1ccc(F)cc1`, for which the pIC50 on Acetylcholinesterase was 7.28; at Butyrylcholinesterase it was 5.46. In addition, in the assay listed under Rattus norvegicus, the Ratio IC50 turned out to be 67.

`CC1=C[C@H]2Cc3[nH]c(=O)ccc3[C@@]3(C1)[C@@H]2CCCN3C(=O)CCN1CCN(CCC(=O)N2CCC[C@@H]3[C@H]4C=C(C)C[C@]32c2ccc(=O)[nH]c2C4)CC1` showed a negative-log IC50 (pIC50) against Acetylcholinesterase of 6.77. As for `CC1=C[C@H]2Cc3[nH]c(=O)ccc3[C@@]3(C1)[C@@H]2CCCN3C(=O)CN(C)CCCN(C)CC(=O)N1CCC[C@@H]2[C@H]3C=C(C)C[C@]21c1ccc(=O)[nH]c1C3`, the pIC50 at Acetylcholinesterase is 6.33; on Butyrylcholinesterase, 4.22. Besides, the Ratio IC50 in the assay filed under Rattus norvegicus is 127. Consider `CC1=C[C@H]2Cc3[nH]c(=O)ccc3[C@@]3(C1)[C@@H]2CCCN3C(=O)CCN(C)CCCCCCCCCCCCN(C)CCC(=O)N1CCC[C@@H]2[C@H]3C=C(C)C[C@]21c1ccc(=O)[nH]c1C3`, for which the results for the pIC50 against Acetylcholinesterase and at Butyrylcholinesterase were 7.64 and 4.05, respectively. Also, the Ratio IC50 in the assay filed under Rattus norvegicus stood at 3830. On to `CC1=C[C@H]2Cc3[nH]c(=O)ccc3[C@@]3(C1)[C@@H]2CCCN3C(=O)CCN(C)CCCCCCCCN(C)CCC(=O)N1CCC[C@@H]2[C@H]3C=C(C)C[C@]21c1ccc(=O)[nH]c1C3`, for which the pIC50 at Acetylcholinesterase is 7.73; against Butyrylcholinesterase it was 4.20. Also, the Ratio IC50 in the assay listed under Rattus norvegicus was found to be 3400.

`CC1=C[C@H]2Cc3[nH]c(=O)ccc3[C@@]3(C1)[C@@H]2CCCN3CCN(C)CCCCCCN(C)CCN1CCC[C@@H]2[C@H]3C=C(C)C[C@]21c1ccc(=O)[nH]c1C3`: the pIC50 against Acetylcholinesterase is 7.11. With `COc1ccccc1CN(C)CCCCCCCCCCN(C)CC(=O)N1CCC[C@@H]2[C@H]3C=C(C)C[C@]21c1ccc(=O)[nH]c1C3`, the results for the negative logarithm of the IC50 (pIC50) against Acetylcholinesterase and against Butyrylcholinesterase were 7.68 and 5.06, respectively. In addition, the Ratio IC50 in the assay listed under Rattus norvegicus came to 410.

On to `CC1=C[C@H]2Cc3[nH]c(=O)ccc3[C@@]3(C1)[C@@H]2CCCN3CCCN(C)CCCCCCN(C)CCCN1CCC[C@@H]2[C@H]3C=C(C)C[C@]21c1ccc(=O)[nH]c1C3`, for which the negative-log IC50 (pIC50) against Acetylcholinesterase was 7.47.

As for `CC1=C[C@H]2Cc3[nH]c(=O)ccc3[C@@]3(C1)[C@@H]2CCCN3C(=O)CN(C)CCCCCCCCCCN(C)Cc1ccccn1`, the pIC50 against Acetylcholinesterase was 7.38. The pIC50 values of the last two compounds are within 0.2 log units of each other. The same measure, in the same setting: the result for `CC1=C[C@H]2Cc3[nH]c(=O)ccc3[C@@]3(C1)[C@@H]2CCCN3CCN(C)CCN(C)CCN1CCC[C@@H]2[C@H]3C=C(C)C[C@]21c1ccc(=O)[nH]c1C3` reads 5.46; that for `CCCN(CCN1CCC[C@@H]2[C@H]3C=C(C)C[C@]21c1ccc(=O)[nH]c1C3)CCN1CCC[C@@H]2[C@H]3C=C(C)C[C@]21c1ccc(=O)[nH]c1C3`, 6.00. The same measure, in the same setting: in the case of `CC1=C[C@H]2Cc3[nH]c(=O)ccc3[C@@]3(C1)[C@@H]2CCCN3C(=O)CN(C)CCCCCCCCN(C)Cc1ccc(F)cc1` it was 7.25. `CC1=C[C@H]2Cc3[nH]c(=O)ccc3[C@@]3(C1)[C@@H]2CCCN3CCCN(C)CCCCCCCCN(C)CCCN1CCC[C@@H]2[C@H]3C=C(C)C[C@]21c1ccc(=O)[nH]c1C3` had a pIC50 on Acetylcholinesterase of 7.39.

Compound `CC1=C[C@H]2Cc3[nH]c(=O)ccc3[C@@]3(C1)[C@@H]2CCCN3CCN(C)CCCN(C)CCN1CCC[C@@H]2[C@H]3C=C(C)C[C@]21c1ccc(=O)[nH]c1C3` gave a pIC50 against Acetylcholinesterase of 6.38. The same measure, in the same setting: the result for `COc1ccccc1CN(C)CCCCCCCCCCCCN(C)CC(=O)N1CCC[C@@H]2[C@H]3C=C(C)C[C@]21c1ccc(=O)[nH]c1C3` reads 7.21. Regarding `CC1=C[C@H]2Cc3[nH]c(=O)ccc3[C@@]3(C1)[C@@H]2CCCN3C(=O)CN1CCN(CC(=O)N2CCC[C@@H]3[C@H]4C=C(C)C[C@]32c2ccc(=O)[nH]c2C4)CC1`, the Ratio IC50 in the assay listed under Rattus norvegicus was over 157. With `CC1=C[C@H]2Cc3[nH]c(=O)ccc3[C@@]3(C1)[C@@H]2CCCN3C(=O)CCN1CCCN(CCC(=O)N2CCC[C@@H]3[C@H]4C=C(C)C[C@]32c2ccc(=O)[nH]c2C4)CC1`, on Acetylcholinesterase, the pIC50 is 6.75.

In the case of `CC1=C[C@H]2Cc3[nH]c(=O)ccc3[C@@]3(C1)[C@@H]2CCCN3C(=O)CN1CCCN(CC(=O)N2CCC[C@@H]3[C@H]4C=C(C)C[C@]32c2ccc(=O)[nH]c2C4)CC1`, the pIC50 on Acetylcholinesterase was 6.69. Further, the Ratio IC50 in the assay filed under Rattus norvegicus came to 838. Regarding `CCCN(CC(=O)N1CCC[C@@H]2[C@H]3C=C(C)C[C@]21c1ccc(=O)[nH]c1C3)CC(=O)n1c2c(ccc1=O)[C@@]13CC(C)=C[C@@H](C2)[C@H]1CCCN3`, the pIC50 on Acetylcholinesterase was 6.80. On the same count and under the same terms, in the case of `CC1=C[C@H]2Cc3[nH]c(=O)ccc3[C@@]3(C1)[C@@H]2CCCN3CCCN(C)CCCCCCCCCCN(C)CCCN1CCC[C@@H]2[C@H]3C=C(C)C[C@]21c1ccc(=O)[nH]c1C3` it was 7.58. Take `CC1=C[C@H]2Cc3[nH]c(=O)ccc3[C@@]3(C1)[C@@H]2CCCN3CCCN1CCN(CCCN2CCC[C@@H]3[C@H]4C=C(C)C[C@]32c2ccc(=O)[nH]c2C4)CC1`: the pIC50 against Acetylcholinesterase is 6.69. Against the preceding compound, the pIC50 is 0.89 log units lower.

For the compound `CC1=C[C@H]2Cc3[nH]c(=O)ccc3[C@@]3(C1)[C@@H]2CCCN3CCN1CCN(CN2CCC[C@@H]3[C@H]4C=C(C)C[C@]32c2ccc(=O)[nH]c2C4)CC1`, the pIC50 at Acetylcholinesterase was 6.39; on Butyrylcholinesterase, 3.72. Moreover, the Ratio IC50 in the assay filed under Rattus norvegicus came out at 472. At Acetylcholinesterase, `CC1=C[C@H]2Cc3[nH]c(=O)ccc3[C@@]3(C1)[C@@H]2CCCN3C(=O)CN(C)CCN(C)CC(=O)N1CCC[C@@H]2[C@H]3C=C(C)C[C@]21c1ccc(=O)[nH]c1C3` gave a negative-log IC50 (pIC50) of 5.99. Consider `CC1=C[C@H]2Cc3[nH]c(=O)ccc3[C@@]3(C1)[C@@H]2CCCN3C(=O)CN(C)CCCCCCN(C)CC(=O)N1CCC[C@@H]2[C@H]3C=C(C)C[C@]21c1ccc(=O)[nH]c1C3`, for which the pIC50 at Acetylcholinesterase was 7.12; at Butyrylcholinesterase it was 4.19. Also, the Ratio IC50 in the assay filed under Rattus norvegicus was determined as 846. As for `CC1=C[C@H]2Cc3[nH]c(=O)ccc3[C@]3(C1)NCCC[C@H]23`, in the assay listed under Rattus norvegicus, the Ratio IC50 was 12. On to `CC1=C[C@H]2Cc3[nH]c(=O)ccc3[C@@]3(C1)[C@@H]2CCCN3C(=O)CN(C)CCCCCCCCCCN(C)Cc1ccncc1`, for which the pIC50 on Acetylcholinesterase was 7.30. The same measure, in the same setting: the result for `CC1=C[C@H]2Cc3[nH]c(=O)ccc3[C@@]3(C1)[C@@H]2CCCN3C(=O)CN(CC(=O)N1CCC[C@@H]2[C@H]3C=C(C)C[C@]21c1ccc(=O)[nH]c1C3)C1CC1` reads 6.00.
